What was measured:
Raji = assay: Cell viability in Raji cells at 1000 mol ratio/TPA relative to control; type: functional, Homo sapiens
In short: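 Raji cells under the EBV-EA induction conditions (n-butyric acid 4 mmol plus TPA 32 pmol, 48 h, 37 C), with test compound added in DMSO at 1000 mol ratio to TPA. Viability was assayed by Trypan blue staining and reported as a percentage.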

Human gammaherpesvirus 4 [1] = assay: Inhibition of TPA-induced EBV-EA activation in Raji cells at 10 mol ratio/TPA relative to control; values are per cent of control
Human gammaherpesvirus 4 [2] = assay: Inhibition of TPA-induced EBV-EA activation in Raji cells at 100 mol ratio/TPA relative to control; values are per cent of control
Human gammaherpesvirus 4 [3] = assay: Inhibition of TPA-induced EBV-EA activation in Raji cells at 1000 mol ratio/TPA relative to control; values are per cent of control
Human gammaherpesvirus 4 [4] = assay: Inhibition of TPA-induced EBV-EA activation in Raji cells at 500 mol ratio/TPA relative to control; values are per cent of control
Mus musculus [5] = species: Mus musculus; assay: Suppression of DMBA/TPA-induced papilloma-formation in ICR mouse within 10 week; type: functional
Mus musculus [6] = species: Mus musculus; assay: Toxicity in ICR mouse with DMBA/TPA-induced papilloma; type: organism-based; conditions: in vivo
In short: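 Specific pathogen-free female ICR mice, 6 weeks old, in three groups of 15. Shaved backs were initiated topically with DMBA (390 nmol) in 0.1 ml acetone. From one week later, TPA (1.7 nmol) in 0.1 ml acetone was applied to the skin twice weekly. Treated groups also received 85 nmol of test agent with TPA. Mice were followed to week 20.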

Mus musculus [7] = species: Mus musculus; assay: Suppression of DMBA/TPA-induced papilloma-formation in ICR mouse at 85 nmol within 10 week; type: functional

SMILES | Activity (Raji) | level, % of control (Human gammaherpesvirus 4 [1]) | level, % of control (Human gammaherpesvirus 4 [2]) | level, % of control (Human gammaherpesvirus 4 [3]) | level, % of control (Human gammaherpesvirus 4 [4]) | Activity (Mus musculus [5]) | Activity (Mus musculus [6]) | Activity (Mus musculus [7])
CC(=O)O[C@H]1C[C@H]([C@@H](C)[C@H]2CC[C@@]3(C)C4=C(CC[C@]23C)[C@@]2(C)CC[C@H](OC(C)=O)C(C)(C)[C@@H]2CC4)OC1(C)C | 70% | – | – | – | – | – | – | –
CC(=O)O[C@H]1CC[C@]2(C)C3=C(CC[C@H]2C1(C)C)[C@]1(C)CC[C@H]([C@@H](CCC=C(C)C)C(=O)O)[C@@]1(C)CC3 [ACETYL TRAMETENOLIC ACID] | 70% | 100% | 79% | 12.7% | 47.8% | – | – | –
C[C@@H]([C@H]1CC[C@@]2(C)C3=C(CC[C@]12C)[C@@]1(C)CC[C@H](O)C(C)(C)[C@@H]1CC3)[C@H]1C[C@H](O)C(C)(C)O1 [INONOTSUOXIDE A] | 70% | 94.3% | 71.3% | 6.3% | 42% | – | – | –
CC(C)=CC[C@@H](O)[C@@H](C)[C@H]1CC[C@@]2(C)C3=C(CC[C@]12C)[C@@]1(C)CC[C@H](O)C(C)(C)[C@@H]1CC3 [INOTODIOL] | 70% | 93.1% | 66.1% | 2.4% | 37.6% | <30% | Non-toxic | –
CC(C)=CCC[C@@H](C)[C@H]1CC[C@@]2(C)C3=C(CC[C@]12C)[C@@]1(C)CC[C@H](O)C(C)(C)[C@@H]1CC3 [LANOSTEROL] | 70% | 96.3% | 74.3% | 4.9% | 44.7% | – | – | –
CC1(C)CC[C@]2(C(=O)O)CC[C@]3(C)C(=CC[C@@H]4[C@@]5(C)CC[C@H](O)C(C)(C)[C@@H]5CC[C@]43C)[C@@H]2C1 [OLEANOLIC_ACID] | – | – | – | – | – | – | Non-toxic | <30%
CC(C)=CCC[C@@H](C(=O)O)[C@H]1CC[C@@]2(C)C3=C(CC[C@]12C)[C@@]1(C)CC[C@H](O)C(C)(C)[C@@H]1CC3 [TRAMETENOLIC ACID] | 70% | 98.6% | 75.4% | 9.2% | 45% | – | – | –

Reference: ChEMBL document CHEMBL1144503, “Structure determination of inonotsuoxides A and B and in vivo anti-tumor promoting activity of inotodiol from the sclerotia of Inonotus obliquus” (Bioorg Med Chem, 2007)
